Test results from PMC8301577 (Clinical and Translational Science, 2021).
Several values for one entry are separate records, joined by “and”; a condition that tells them apart may be missing. Equal values may be shown once. Entries after “also recorded” stand apart in the source; their conditions may differ.

What was measured:
CES1 G143E = settings: cells transfected with the variant; cited from earlier work
[1] = Stability of QC samples in human plasma; format: physicochemical; settings: autosampler 4°C for 48 h or 3 successive freeze (−20°C) and thaw cycles
Summary of the method: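 Plasma QC samples held both analytes at 30, 300 and 1000 pg/ml, five replicates each. They were extracted by solid phase with deuterated internal standards and quantified by LC-MS/MS. Processed samples were tested after 48 h in the autosampler at 4°C, and QC samples after three freeze (−20°C)/thaw cycles, following FDA bioanalytical validation guidance.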

healthy volunteers = assay: Single-dose; format: in vivo, human
Summary of the method: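 Healthy non-smoking volunteers (8 CES1 G143E heterozygotes, 11 noncarriers) fasted overnight, then took a single 1 mg oral test compound dose with 240 ml water and fasted until 4 h post-dose. The maximal post-dose reduction was taken; mean ± SD.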

Single-dose = format: in vivo, human; settings: for CL: single oral dose 1 mg trandolapril, mean
ACE = settings: cited from earlier work
[2] = cited from earlier work
[3] = G/E, individual subjects (n=8), single oral dose 1 mg
[4] = G/G, individual subjects (n=11), single oral dose 1 mg
[5] = Mean ± SD (G/E), n=8, single oral dose 1 mg
[6] = Mean ± SD (G/G), n=11, single oral dose 1 mg

Which results are given for `CCOC(=O)[C@H](CCc1ccccc1)N[C@@H](C)C(=O)N1[C@H](C(=O)O)C[C@H]2CCCC[C@@H]21` [Trandolapril]?
catalytic activity of CES1 G143E on trandolapril activation (CES1 G143E): abolished; also recorded: completely impaired; stability of processed and QC samples [1]: stable; DBP Max reduction (healthy volunteers; [3]): 10 and 11 and 3 and 15 and 21 and 6 and 13; Heart rate Max reduction (healthy volunteers; [3]): 20 and 11 and 17 and 7 and 3 and 4 and 18; SBP Max reduction (healthy volunteers; [3]): 11 and 12 and 6 and 5 and 4 and 33; DBP Max reduction (healthy volunteers; [4]): 19 and 23 and 8 and 30 and 5 and 14 and 7 and 15 and 13; Heart rate Max reduction (healthy volunteers; [4]): 3 and −1 and 6 and 24 and 4 and −3 and 7 and 10 and 30 and 9; SBP Max reduction (healthy volunteers; [4]): 32 and 23 and 10 and 16 and 12 and 7 and 5 and 11; DBP Max reduction (healthy volunteers; [5]): 12 ± 6; Heart rate Max reduction (healthy volunteers; [5]): 12 ± 7; SBP Max reduction (healthy volunteers; [5]): 11 ± 9; DBP Max reduction (healthy volunteers; [6]): 15 ± 7; Heart rate Max reduction (healthy volunteers; [6]): 9 ± 10; SBP Max reduction (healthy volunteers; [6]): 14 ± 8; average maximum reduction of SBP in carriers less than in noncarriers (healthy volunteers; abstract, not statistically significant): ~ 22%; changes in heart rate after trandolapril administration (healthy volunteers; noncarrier and carrier group): no significant changes; time of maximal reduction of SBP and DBP after dosing (healthy volunteers; noncarrier group, single oral dose 1 mg): 6 to 8 h; maximum reduction of DBP in carrier group as percent of noncarrier group (healthy volunteers; p = 0.26, not statistically significant): 80.0%; maximum reduction of SBP in carrier group as percent of noncarrier group (healthy volunteers; p = 0.54, not statistically significant): 78.6%; CL (Single-dose; CES1 143G/E (n=8)): 1027.58 L/h; CL (Single-dose; CES1 143G/G (n=11)): 893.90 L/h

For `C[C@H](N[C@@H](CCc1ccccc1)C(=O)O)C(=O)N1[C@H](C(=O)O)C[C@H]2CCCC[C@@H]21` [Trandolaprilat, trandolaprilat], which “potency at inhibiting ACE relative to parent compound trandolapril” value (ACE) is on record?
The value was “approximately eight times more potent”.

And the “stability of processed and QC samples” value [1]?
Its value is “stable”.

What about the “decrease of Cmax in G143E carriers relative to noncarriers” value (Single-dose; 1 mg oral trandolapril, p = 0.17, not statistically significant) of the same compound?
The value was 20%.

What about the “decrease of AUC0–72 h in G143E carriers relative to noncarriers” value (Single-dose; 1 mg oral trandolapril, p = 0.33, not statistically significant) of the same compound?
Its value is 15%.

What about the CL (Single-dose; CES1 143G/E (n=8)) of the same compound?
The CL was 9.96 L/h.

And the CL (Single-dose; CES1 143G/G (n=11))?
Its CL is 12.20 L/h.

And the Tmax (Single-dose; human, plasma, po, 1 mg)?
Its Tmax is 6.7 h.

With `CCOC(=O)[C@H](CCc1ccccc1)N[C@@H](C)C(=O)N1CCC[C@H]1C(=O)O` [enalapril] as the compound, how does the “difference of PK parameters between G143E carriers and controls” value ([2]; Danish volunteers, 6 carriers and 16 noncarriers) read?
Its value is “no significant difference”.

With `C[C@H](N[C@@H](CCc1ccccc1)C(=O)O)C(=O)N1CCC[C@H]1C(=O)O` [enalaprilat] as the compound, how does the “decrease of AUC0‐∞ in G143E carriers” value ([2]; Finnish subjects, carriers = 10, noncarriers = 12, p = 0.049) read?
The value was 20%.

Which “mean AUC0‐∞ higher in G143E carriers than in controls” value ([2]; Danish volunteers, 6 carriers and 16 noncarriers, p < 0.0001) does the source give for `COC(=O)C(c1ccccc1)C1CCCCN1` (centres unmarked) [methylphenidate] here?
The value was 152.4%.

With `CCOC(=O)[C@H](CCc1ccccc1)N[C@@H](C)C(=O)N1Cc2ccccc2C[C@H]1C(=O)O` [quinapril] as the compound, how does the “impact of G143E on PKs” value ([2]; Finnish subjects, carriers = 10, noncarriers = 12) read?
The value was “no significant impact”.
